Series [1] relates to Mycobacterium tuberculosis. Description: Antitubercular activity against Mycobacterium tuberculosis H37Rv infected in Balb/c mouse assessed as reduction in lung bacterial burden at 25 to 100 mg/kg/day, po administered via gavage 5 times per week for 3 weeks starting from 10 days post-infection and measured 24 hrs post last dose. The settings on record: dose mg/kg/day 25-100, time 22.0 day. In kind it is functional, organism-based. Put shortly:
(§1)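 Female SPF BALB/c mice, 6 per group, aerosol-infected with M. tuberculosis H37Rv to deposit 50-100 bacilli per lung. Compound suspended in 0.5% CMC, given by oral gavage from day 10 post-infection, 5 times per week for 3 weeks; controls got 0.5% CMC. Lungs harvested the day after the last dose, homogenised, diluted in HBSS, plated on 7H11 agar in duplicate, incubated 3 weeks at 37 °C. Result expressed as mean log10 CFU; t-test versus control.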

Series [2] in a line: Stability in CD-1 mouse liver microsome assessed as parent compound remaining at 1 uM measured after 30 mins in presence of NADPH by LC-MS/MS analysis. The settings on record: liver microsomes, read-out: Stabilty. The series is classed as ADME. Put shortly:
(§2)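 Liver microsomes (male CD-1 mouse or pooled human), 1 mg/mL protein, compound 1 µM, 37°C with shaking. Started with 1 mM NADPH or run without cofactor. Quenched with ice-cold ACN/MeOH containing internal standard. Parent quantified by LC-MS/MS; 30 min concentration normalised to time zero.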
For orientation: Liver microsomes are vesicles of endoplasmic reticulum, rich in cytochrome P450 enzymes.

The target of series [3] is T1, Amine oxidase [flavin-containing] B (Homo sapiens, UniProt P27338).
T1 sequence (P27338 whole entry): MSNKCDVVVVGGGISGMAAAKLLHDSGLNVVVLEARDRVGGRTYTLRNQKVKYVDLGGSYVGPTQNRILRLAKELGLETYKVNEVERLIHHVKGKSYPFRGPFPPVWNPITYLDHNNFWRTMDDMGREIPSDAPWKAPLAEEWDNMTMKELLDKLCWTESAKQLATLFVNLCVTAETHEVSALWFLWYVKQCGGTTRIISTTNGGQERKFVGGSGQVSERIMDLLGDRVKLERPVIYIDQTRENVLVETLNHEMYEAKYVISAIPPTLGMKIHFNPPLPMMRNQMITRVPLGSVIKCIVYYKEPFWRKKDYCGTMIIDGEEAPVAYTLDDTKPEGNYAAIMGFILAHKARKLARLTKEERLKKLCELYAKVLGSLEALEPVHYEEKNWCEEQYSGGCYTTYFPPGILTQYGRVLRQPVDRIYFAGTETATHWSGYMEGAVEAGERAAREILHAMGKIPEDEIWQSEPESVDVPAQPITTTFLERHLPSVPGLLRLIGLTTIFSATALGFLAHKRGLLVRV
Nature of the series: Inhibition of recombinant human MAOB expressed in baculovirus infected insect cells using kynuramine as substrate measured after 20 mins by LC-MS/MS analysis. Put shortly: (§3)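 Recombinant human MAO-A or MAO-B (50 μg/mL) in 100 mM potassium phosphate pH 7.4 with 5 mM MgCl2. Kynuramine substrate at 50 μM (MAO-A) or 25 μM (MAO-B). […] 4-Hydroxyquinoline formation measured by LC-MS/MS versus vehicle; IC50 derived.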

The nature of series [4]: Stability in CD-1 mouse liver microsome at 1 uM measured after 30 mins in absence of NADPH by LC-MS/MS analysis. The series is classed as ADME. The settings on record: microsomes, 0.5 h. The essentials:
as §2

The next series concerns Vero. Nature of the series: Cytotoxicity against African green monkey Vero cells assessed as reduction in cell viability measured after 48 hrs by MTT assay. The series is classed as cell-based. The settings on record: Chlorocebus sabaeus. The essentials: (§4)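 Cytotoxicity on Vero or HepG2 cells by MTT assay, run as previously reported.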
For series [5], the system named is Mycobacterium tuberculosis. Description: Antitubercular activity against Mycobacterium tuberculosis isolate 12525 incubated for 7 days by microplate alamar blue assay. In kind it is functional. The settings on record: isolate 12525, 168 h, time 7 day. Put shortly: (§5)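 MIC determined by microplate alamar blue assay (MABA) following a published protocol.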
The test system of a further series is HepG2. Description: Cytotoxicity against human HepG2 cells assessed as reduction in cell viability measured after 48 hrs by MTT assay. The series is classed as cell-based. The settings on record: HepG2, 48 h. The essentials:
as §4
In general terms: Tetrazolium assays rely on reduction of a dye to a coloured formazan, in cell work by metabolically active cells.

In series [6] the target is T2, Amine oxidase [flavin-containing] A (Homo sapiens, UniProt P21397).
T2 sequence (P21397 whole entry): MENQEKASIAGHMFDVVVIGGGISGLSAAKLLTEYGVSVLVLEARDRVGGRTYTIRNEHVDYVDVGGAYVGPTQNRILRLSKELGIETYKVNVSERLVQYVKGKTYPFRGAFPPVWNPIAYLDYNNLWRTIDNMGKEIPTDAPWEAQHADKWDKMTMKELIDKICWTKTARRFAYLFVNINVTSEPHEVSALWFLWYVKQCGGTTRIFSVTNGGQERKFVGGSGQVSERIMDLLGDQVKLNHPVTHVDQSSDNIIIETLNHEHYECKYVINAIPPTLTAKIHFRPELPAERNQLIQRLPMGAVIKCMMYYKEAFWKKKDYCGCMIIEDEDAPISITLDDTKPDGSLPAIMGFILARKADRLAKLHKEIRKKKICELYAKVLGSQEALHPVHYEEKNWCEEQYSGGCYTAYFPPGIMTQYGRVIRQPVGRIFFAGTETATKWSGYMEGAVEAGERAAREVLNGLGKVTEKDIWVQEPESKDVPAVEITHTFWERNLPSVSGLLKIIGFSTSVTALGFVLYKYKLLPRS
Description: Inhibition of recombinant human MAOA expressed in baculovirus infected insect cells using kynuramine as substrate measured after 20 mins by LC-MS/MS analysis. The essentials:
as §3

Series [7] relates to Mycobacterium tuberculosis. Nature of the series: Antitubercular activity against Mycobacterium tuberculosis H37Rv incubated for 7 days by microplate alamar blue assay. The series is classed as functional. The settings on record: Mycobacterium tuberculosis, H37Rv, 168 h, time 7 day; read-out: MIC. Put shortly: as §5
A short description of series [8]: Inhibition of mitochondrial protein synthesis in rat H9c2 cells measured after 5 days by ELISA. In kind it is cell-based. The settings on record: H9c2, 120 h. Put shortly:
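H9C2 cells in DMEM with 10% FBS, seeded 1500/well. After 18 h, compound added at final 0.03–200 μM (3-fold series), then 5 days at 37 °C, 5% CO2; 0.5% DMSO negative control. MPS inhibition read by MitoBiogenesis In-Cell ELISA; IC50 calculated.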
A general note: ELISA stands for enzyme-linked immunosorbent assay.

The test system of series [9] is Mycobacterium tuberculosis. Description: Antitubercular activity against Mycobacterium tuberculosis H37Rv infected in Balb/c mouse assessed as lung bacterial burden by measuring colony forming unit at 25 mg/kg/day, po administered via gavage 5 times per week for 3 weeks starting from 10 days post-infection and measured 24 hrs post last dose (reference value: 7.102 +/- 0.152 log10CFU). In kind it is functional. The settings on record: time 22 day. The essentials: as §1

Series [10] in a line: Toxicity in Mycobacterium tuberculosis H37Rv infected Balb/c mouse assessed as change in body weight at 25 mg/kg/day, po administered via gavage 5 times per week for 3 weeks starting from 10 days post-infection (reference value: 21.29 +/- 0.84 g). The settings on record: in vivo, 504 h, time 21 day. In kind it is organism-based.
Series [11] concerns Mycobacterium tuberculosis. Nature of the series: Antitubercular activity against Mycobacterium tuberculosis H37Rv infected in Balb/c mouse assessed as lung bacterial burden by measuring colony forming unit at 100 mg/kg/day, po administered via gavage 5 times per week for 3 weeks starting from 10 days post-infection and measured 24 hrs post last dose (reference value: 7.102 +/- 0.152 log10CFU). In kind it is functional. The settings on record: time 22 day. Put shortly: as §1

The test system of series [12] is Mycobacterium tuberculosis. Description: Antitubercular activity against Mycobacterium tuberculosis H37Rv infected in Balb/c mouse assessed as reduction in lung bacterial burden at 50 to 100 mg/kg/day, po administered via gavage 5 times per week for 3 weeks starting from 10 days post-infection and measured 24 hrs post last dose. In kind it is functional, organism-based. The conditions noted are these: dose mg/kg/day 50-100, time 22.0 day. The essentials: as §1

Series [13] in a line: Toxicity in Mycobacterium tuberculosis H37Rv infected Balb/c mouse assessed as change in body weight at 100 mg/kg/day, po administered via gavage 5 times per week for 3 weeks starting from 10 days post-infection (reference value: 21.29 +/- 0.84 g). In kind it is organism-based. The conditions noted are these: in vivo, 504 h, time 21 day.

The results in this text go back to ChEMBL document CHEMBL4725282, “Discovery of a Conformationally Constrained Oxazolidinone with Improved Safety and Efficacy Profiles for the Treatment of Multidrug-Resistant Tuberculosis” (J Med Chem, 2020).

In general, IC50 refers to the concentration that inhibits the measured activity by half. In general, MIC refers to the lowest concentration that inhibits growth of the organism.

Structures are written as SMILES. Converted amounts (≈) assume the structure as drawn. The source made the active and inactive calls. No cut-off for these calls is given here.

`CC(=O)NC[C@@H]1OC(=O)N2c3cc(F)c(N4CCSCC4)cc3OC[C@@H]12`: the result in series [1] was Active.
As for `CC(=O)NC[C@H]1CN(c2ccc(N3CCSCC3)c(F)c2)C(=O)O1` [SUTEZOLID], the remaining at 0.5 h, 1 µM in series [2] was determined as 54.8%. Besides, the 50% inhibitory concentration (IC50) in series [3] is 0.7 µM; with Vero, over 64 µg/mL; with HepG2, over 64 µg/mL; in series [6], 13 µM; in series [8], 8.17 µM. Also, the Stabilty result in series [4] is “Stable”. The minimal inhibitory concentration (MIC) was found to be 0.06 µg/mL (≈ 0.17 µM) in [5] and 0.1 µg/mL (≈ 0.283 µM) in [7].
As for `NNC(=O)c1ccncc1` [ISONIAZID], the Activity worked out at 1.929 log10CFU in series [9] and 21.3 g in [10]. The minimal inhibitory concentration (MIC) is over 10 µg/mL in series [5] and 0.03 µg/mL (≈ 0.219 µM) in series [7].
As to `CC(=O)NC[C@H]1CN(c2ccc(N3CCOCC3)c(F)c2)C(=O)O1` [LINEZOLID], the remaining at 0.5 h, 1 µM in series [2] worked out at 111%. Moreover, the Stabilty result in series [4] is reported as “Stable”. Also, the results for the Activity in series [11] and in series [13] were 4.136 log10CFU and 20.83 g, respectively. Moreover, the values for the MIC in [5] and in series [7] were 0.23 µg/mL (≈ 0.682 µM) and 0.32 µg/mL (≈ 0.949 µM), respectively. Moreover, the midpoint of inhibition in series [8], the IC50, lay at 7.98 µM. Moreover, the outcome in series [12] was Active.
